Data published in ChEMBL document CHEMBL4382220, “Enhancement of the tail hydrophobic interactions within the carbonic anhydrase IX active site via structural extension: Design and synthesis of novel N-substituted isatins-SLC-0111 hybrids as carbonic anhydrase inhibitors and antitumor agents” (Eur J Med Chem, 2019).
pIC50, pKi: −log10 of the molar value.

Legend:
[1] = molecular target: Carbonic anhydrase 1 (Homo sapiens, UniProt P00915); test: Inhibition of recombinant human carbonic anhydrase 1 by stopped flow CO2 hydration assay
Carbonic anhydrase 1, sequence (P00915 whole entry): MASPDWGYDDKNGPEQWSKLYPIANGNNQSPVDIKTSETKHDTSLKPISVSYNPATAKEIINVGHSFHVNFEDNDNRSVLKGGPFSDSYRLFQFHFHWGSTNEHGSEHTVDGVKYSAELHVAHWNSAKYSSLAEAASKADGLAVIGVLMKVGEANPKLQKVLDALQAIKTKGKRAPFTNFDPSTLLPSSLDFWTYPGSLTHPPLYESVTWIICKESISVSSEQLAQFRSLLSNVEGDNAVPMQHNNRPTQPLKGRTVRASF

[2] = molecular target: Carbonic anhydrase 9 (Homo sapiens, UniProt Q16790)
[3] = tested on: MDA-MB-231; test: Antiproliferative activity against human MDA-MB-231 cells after 48 hrs under hypoxic condition by MTT assay; format: functional, cell-based; conditions: MDA-MB-231, 48 h
Procedure, shortened: (§1)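 MCF-7 and MDA-MB-231 cells (ATCC) grown in DMEM with 10% heat-inactivated FBS, 1% L-glutamine (2.5 mM), 10 mM HEPES, 50 μg/mL gentamycin and 100 μM CoCl2 as hypoxia inducer, 37 C, 5% CO2. MTT read-out after 48 h exposure. IC50 is the concentration giving 50% growth inhibition relative to untreated controls, mean ± S.D. of three separate experiments.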

[4] = tested on: MCF7; test: Antiproliferative activity against human MCF7 cells after 48 hrs under hypoxic condition by MTT assay; format: functional, cell-based; conditions: MCF7, 48 h; procedure, shortened: as §1
[5] = tested on: MDA-MB-231; test: Induction of apoptosis in human MDA-MB-231 cells assessed as early apoptotic cells after 24 hrs by Annexin V-FITC/propidium iodide staining based flow cytometry (reference value: 0.77%); format: functional
[6] = tested on: MDA-MB-231; test: Induction of apoptosis in human MDA-MB-231 cells assessed as late apoptotic cells after 24 hrs by Annexin V-FITC/propidium iodide staining based flow cytometry (reference value: 0.26%); format: functional
[7] = tested on: MDA-MB-231; test: Induction of apoptosis in human MDA-MB-231 cells assessed as necrotic cells after 24 hrs by Annexin V-FITC/propidium iodide staining based flow cytometry (reference value: 0.51%); format: functional
[8] = molecular target: Vascular endothelial growth factor receptor 2 (Homo sapiens, UniProt P35968)
Vascular endothelial growth factor receptor 2, sequence (P35968 whole entry): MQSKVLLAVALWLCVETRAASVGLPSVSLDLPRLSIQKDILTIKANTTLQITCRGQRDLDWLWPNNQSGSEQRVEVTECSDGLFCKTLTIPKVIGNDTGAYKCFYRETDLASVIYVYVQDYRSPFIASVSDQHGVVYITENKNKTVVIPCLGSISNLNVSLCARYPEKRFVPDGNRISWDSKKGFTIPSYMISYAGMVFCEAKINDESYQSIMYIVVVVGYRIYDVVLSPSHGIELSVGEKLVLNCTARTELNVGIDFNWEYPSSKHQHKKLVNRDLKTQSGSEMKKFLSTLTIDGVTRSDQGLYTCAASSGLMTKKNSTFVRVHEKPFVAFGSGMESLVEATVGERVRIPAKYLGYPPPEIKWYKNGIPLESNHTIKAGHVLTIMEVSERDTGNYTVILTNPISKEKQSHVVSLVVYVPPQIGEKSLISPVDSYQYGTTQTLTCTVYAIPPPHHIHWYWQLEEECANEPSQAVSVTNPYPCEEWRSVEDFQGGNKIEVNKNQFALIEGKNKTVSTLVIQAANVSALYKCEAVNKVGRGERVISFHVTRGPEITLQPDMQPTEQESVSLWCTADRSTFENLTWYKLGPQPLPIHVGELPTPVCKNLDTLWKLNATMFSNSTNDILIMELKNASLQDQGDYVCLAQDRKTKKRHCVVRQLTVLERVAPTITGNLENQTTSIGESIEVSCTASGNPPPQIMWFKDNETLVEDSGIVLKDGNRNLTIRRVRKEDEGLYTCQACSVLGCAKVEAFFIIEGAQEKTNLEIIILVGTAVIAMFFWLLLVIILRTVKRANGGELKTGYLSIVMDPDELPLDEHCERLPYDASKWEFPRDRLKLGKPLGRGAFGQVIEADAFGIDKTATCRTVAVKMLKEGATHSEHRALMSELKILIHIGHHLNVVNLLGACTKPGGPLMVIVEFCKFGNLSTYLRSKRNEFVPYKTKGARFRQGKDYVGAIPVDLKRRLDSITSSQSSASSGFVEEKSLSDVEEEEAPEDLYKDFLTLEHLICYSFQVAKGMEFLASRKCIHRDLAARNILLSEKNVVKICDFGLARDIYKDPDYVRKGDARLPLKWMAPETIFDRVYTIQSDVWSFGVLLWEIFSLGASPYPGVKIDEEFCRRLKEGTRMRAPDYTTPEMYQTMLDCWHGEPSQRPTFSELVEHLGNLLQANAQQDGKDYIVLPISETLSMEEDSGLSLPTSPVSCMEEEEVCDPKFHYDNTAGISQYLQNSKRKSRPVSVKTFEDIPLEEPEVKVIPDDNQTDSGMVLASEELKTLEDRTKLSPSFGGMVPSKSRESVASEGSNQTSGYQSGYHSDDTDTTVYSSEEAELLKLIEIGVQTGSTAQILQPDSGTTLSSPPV

Structure (SMILES)	pKi [1]	pKi [2]	other results
NS(=O)(=O)c1ccc(NC(=O)Nc2ccc(/N=C3\C(=O)N(Cc4ccccc4)c4ccccc43)cc2)cc1	6.19	7.14	
CN1C(=O)/C(=N\c2ccc(NC(=O)Nc3ccc(S(N)(=O)=O)cc3)cc2)c2cc(Cl)ccc21	6.39	8.28	pIC50 [3]: 5.13; pIC50 [4]: 4.89; Activity [5]: 7.28%; Activity [6]: 11.26%; Activity [7]: 2.47%; pIC50 [8]: 6.58
CN1C(=O)/C(=N\c2ccc(NC(=O)Nc3ccc(S(N)(=O)=O)cc3)cc2)c2ccccc21	6.05	7.60	
N#Cc1ccc(CN2C(=O)/C(=N\c3ccc(NC(=O)Nc4ccc(S(N)(=O)=O)cc4)cc3)c3cc(Br)ccc32)cc1	5.23	7.43	
CN1C(=O)/C(=N\c2ccc(NC(=O)Nc3ccc(S(N)(=O)=O)cc3)cc2)c2cc(Br)ccc21	5.71	8.04	
CCCN1C(=O)/C(=N\c2ccc(NC(=O)Nc3ccc(S(N)(=O)=O)cc3)cc2)c2cc(Br)ccc21	5.53	7.57	
Cc1ccc(CN2C(=O)/C(=N\c3ccc(NC(=O)Nc4ccc(S(N)(=O)=O)cc4)cc3)c3cc(Br)ccc32)cc1	5.33	7.58	
Cc1ccc(CN2C(=O)/C(=N\c3ccc(NC(=O)Nc4ccc(S(N)(=O)=O)cc4)cc3)c3ccccc32)cc1	5.18	8.33	pIC50 [3]: 4.31; pIC50 [4]: 4.93; pIC50 [8]: 6.34
CCCN1C(=O)/C(=N\c2ccc(NC(=O)Nc3ccc(S(N)(=O)=O)cc3)cc2)c2cc(Cl)ccc21	6.22	8.09	pIC50 [3]: 4.59; pIC50 [4]: 5.13; pIC50 [8]: 6.42
NS(=O)(=O)c1ccc(NC(=O)Nc2ccc(/N=C3\C(=O)N(Cc4ccccc4)c4ccc(Cl)cc43)cc2)cc1	5.60	7.06	
NS(=O)(=O)c1ccc(NC(=O)Nc2ccc(/N=C3\C(=O)N(Cc4cccc(F)c4)c4ccc(Cl)cc43)cc2)cc1	5.29	7.23	
Cc1ccc(CN2C(=O)/C(=N\c3ccc(NC(=O)Nc4ccc(S(N)(=O)=O)cc4)cc3)c3cc(Cl)ccc32)cc1	5.21	7.37	
N#Cc1ccc(CN2C(=O)/C(=N\c3ccc(NC(=O)Nc4ccc(S(N)(=O)=O)cc4)cc3)c3ccccc32)cc1	5.64	8.01	pIC50 [3]: 4.64; pIC50 [4]: 5.22; pIC50 [8]: 6.68
NS(=O)(=O)c1ccc(NC(=O)Nc2ccc(/N=C3\C(=O)N(Cc4ccccc4)c4ccc(Br)cc43)cc2)cc1	5.23	7.39	
N#Cc1ccc(CN2C(=O)/C(=N\c3ccc(NC(=O)Nc4ccc(S(N)(=O)=O)cc4)cc3)c3cc(Cl)ccc32)cc1	5.08	7.46	
NS(=O)(=O)c1ccc(NC(=O)Nc2ccc(/N=C3\C(=O)N(Cc4cccc(F)c4)c4ccccc43)cc2)cc1	5.68	7.26	
NS(=O)(=O)c1ccc(NC(=O)Nc2ccc(/N=C3\C(=O)N(Cc4cccc(F)c4)c4ccc(Br)cc43)cc2)cc1	5.33	7.21	
CCCN1C(=O)/C(=N\c2ccc(NC(=O)Nc3ccc(S(N)(=O)=O)cc3)cc2)c2ccccc21	6.03	7.71	
COc1cccc2c1C(=O)c1c(O)c3c(c(O)c1C2=O)C[C@@](O)(C(=O)CO)C[C@@H]3O[C@H]1C[C@H](N)[C@H](O)[C@H](C)O1 [DOXORUBICIN]			pIC50 [3]: 5.07
